Screening results: PubChem, several laboratories
Runt-SMMHC FRET: Runt domain-CBFb-SMMHC interaction inhibition. Q01196+Q13951. Cerulean-Runt/Venus-CBFb-SMMHC FRET ratio 530/480, 1 h. inhibition, % at 20 µM. actives 0.74% (n = 220,000). AID 1434;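 active means mean inhibition across duplicate retests at 20 µM reaching about 50%, limit read from the data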;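 further: inhibitors lower the FRET ratio by blocking Runt binding to CBFb-SMMHC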
Target sequence (Q01196 whole entry, looked up, the tested form may be a part): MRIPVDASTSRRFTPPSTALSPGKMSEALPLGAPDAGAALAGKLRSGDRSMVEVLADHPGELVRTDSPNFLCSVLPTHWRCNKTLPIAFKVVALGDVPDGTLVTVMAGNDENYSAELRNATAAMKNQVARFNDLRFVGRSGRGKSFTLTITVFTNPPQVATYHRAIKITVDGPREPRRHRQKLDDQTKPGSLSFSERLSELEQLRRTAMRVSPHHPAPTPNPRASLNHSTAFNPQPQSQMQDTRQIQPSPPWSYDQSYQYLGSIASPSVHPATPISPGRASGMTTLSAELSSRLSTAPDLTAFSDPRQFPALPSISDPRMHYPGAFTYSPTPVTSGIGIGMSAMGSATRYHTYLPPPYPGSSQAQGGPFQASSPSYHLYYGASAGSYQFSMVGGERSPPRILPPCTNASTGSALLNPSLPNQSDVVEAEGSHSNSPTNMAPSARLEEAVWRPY
Target sequence (Q13951 whole entry, looked up, the tested form may be a part): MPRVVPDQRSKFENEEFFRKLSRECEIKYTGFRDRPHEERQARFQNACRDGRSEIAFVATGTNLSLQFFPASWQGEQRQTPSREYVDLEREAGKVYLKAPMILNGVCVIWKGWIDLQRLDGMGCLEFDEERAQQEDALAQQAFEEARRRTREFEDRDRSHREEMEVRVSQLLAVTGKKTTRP
Runt-CBFb FRET: Runt domain-CBFb interaction inhibition; Cerulean-Runt/Venus-CBFb FRET ratio 530/480, 1 h; actives 0.46% (n = 220,000); Q01196+Q13951; inhibition, % at 20 µM;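 active means inhibition over about 50% at 20 µM in the single-dose screen, limit read from the data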
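Reagent – Venus-CBFb binding partner, 100 nM · Assay system – Cerulean-tagged RUNX1 Runt domain (FRET donor) fusion protein · Input – 100 nM per protein · Incubation – two 1 h room-temperature incubations shielded from light · Measured by – FRET fluorescence · Medium – Tris buffer pH 7.5 with salts and BSA · Benchmarks – unlabeled CBFb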
RanGTP-Imp inh: inhibitors of RanGTP-importin-beta interaction, primary screen, biochemical, FRET, CFP-Ran, YFP-importin-beta, homogeneous; inhibition, % (concentration not given with the values); actives 1.1% (n = 300,000); cell-free CFP-Ran/YFP-importin-beta FRET ratio;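 active means more than half of the replicate wells show a fall in the fluorescence ratio signal beyond about 16%, limit read from the data, passing the limit was not always enough; inconclusive means exactly half of the replicate wells pass the set limit; inactive means fewer than half of replicates pass the limit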
Hck-Nef inh: blocks Nef-activated human Hck kinase | P08631 | Recombinant Hck-YEEI plus Nef, Z-Lyte FRET kinase assay | inhibition, % at 20 µM | actives 0.68% (n = 220,000);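 active means Hck-Nef kinase inhibition above about 50%, limit read from the data; inactive means inhibition below that limit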
CaV13 FRET inh: Primary screen for inhibitors of IQ motif and Ca2+-dependent inactivation inhibitor domain binding in CACNA1D, Förster resonance energy transfer in living cells, … | inhibition, % at 12.3 µM | actives 0.098% (n = 340,000) | HEK cells, CFP/YFP FRET ICDI-IQ, plate reader, 10 min; percent FRET-ratio fall versus neutral wells;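 active means mean replicate inhibition of at least 30% and at least 1% of replicates passing that level; inconclusive means only one of the two criteria is met; inactive means neither criterion is met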
RUNX1 CBFb TR: Runt-CBFb binding inhibition. inhibition, % at 20 µM. TR-FRET RUNX1 Runt domain-CBFb binding. actives 20% (n = 480). shares compounds with Runt-CBFb FRET. AID 1502; in the data active means inhibition above about 40%
Hits are given with their value; - = inactive; ? = inconclusive; . = no result given; + = active, no number. In the library only some 1.5% were active in any assay of this set; here they are far more common.

SMILES | Runt-SMMHC FRET | Runt-CBFb FRET | RanGTP-Imp inh | Hck-Nef inh | CaV13 FRET inh | others
CN1C=CC2=C(C#N)C(N)C(C#N)(C#N)C(c3ccccc3)C2C1 (stereo unspecified) | 62 | 71 | 40 | - | - | RUNX1 CBFb TR=-
Cc1nn(C)cc1C1C(C#N)=C(N)N(c2cccnc2)C2=C1C(=O)CCC2 (stereo unspecified) | - | - | - | - | -
CCN1CCN(C(=S)c2ccc(O)cc2)CC1 | - | 54 | - | - | - | RUNX1 CBFb TR=-
Cc1ccc(-c2ccc(CCC(=O)O)n2NC(=O)c2cccs2)cc1 | 63 | - | - | - | .
CCCCN(C)CC(O)Cn1cc(/C=C/C(=O)c2cccs2)c2ccccc21 (stereo unspecified) | - | - | - | - | .
CCCCNc1cc(Cl)nc(N)n1 | - | - | 40 | - | -
Cc1ccc(NC(=O)COC(=O)CCc2c(C)nc3nc(N)nn3c2C)cc1C | . | . | . | . | -
COc1ccc(CN2CCN(Cc3ccco3)CC2)c(OC)c1 | . | . | - | . | -
O=C(O)CCSc1nc2ccccc2s1 | - | - | - | - | -
O=C(CSc1nncs1)NC(=O)Nc1ccc2c(c1)OCCO2 | - | - | - | - | -
COc1ccc(-n2nc(C(=O)Nc3ccc4c(c3)OCO4)c3c4ccccc4n(C)c3c2=O)cc1 | - | - | - | - | -
CC(=O)OC1CCC2(C)C(=CCC3C2CCC2(C)C3CC3ON=C(C)C32)C1 (stereo unspecified) | . | . | . | . | -
CCOC(=O)Cn1c2ccccc2c2nc3ccccc3nc21 | - | - | - | - | -
CN(C)S(=O)(=O)c1ccc(NC(=S)NC(=O)c2cccs2)cc1 | - | - | - | - | -
CCCCN(C=O)c1c(CC)nc2ccc(C(=O)NCCc3c[nH]c4ccccc34)cn12 | . | . | . | . | -
CCN1CCc2nc(NC(=O)C(c3ccccc3)c3ccccc3)sc2C1 | 106 | 51 | ? | - | . | RUNX1 CBFb TR=-
CC(C)Cn1c(CNC(=O)c2ccccc2)nc2ccccc21 | - | - | - | - | .
CC(C)Sc1nc(-c2cccs2)nc2c1c(=O)n(C)c(=O)n2C | - | - | . | 53 | .
NS(=O)(=O)c1cc(C(=O)OCC(=O)Nc2ccc(N3CCCCC3)cc2)ccc1Cl | - | 81 | - | - | - | RUNX1 CBFb TR=-
CCCOC(=O)/C(=C\C=C\c1ccco1)NC(=O)c1ccccc1 | - | - | - | - | -
Nc1c(C(=O)NCC2CCCO2)c2nc3ccccc3nc2n1-c1ccccc1 (stereo unspecified) | - | 82.8 | 77.6 | 54.6 | -
CN(C)CC(C)(C)CNS(=O)(=O)c1ccc(Cl)cc1 | - | - | - | - | -
CCCCNC(=O)c1cc2c(=O)n3cccc(C)c3nc2n(CCN2CCOCC2)c1=N | 62 | 100 | 150 | - | .
C[C@H]1COc2cc(N3CC[C@H](O)C3)ccc2S(=O)(=O)N1 | . | . | . | . | -
Cc1cccc(N2CCN(C(=O)C3CCN(S(=O)(=O)N4CCOCC4)CC3)CC2C)c1 (stereo unspecified) | - | - | - | - | -
SMILES | Runt-SMMHC FRET | Runt-CBFb FRET | RanGTP-Imp inh | Hck-Nef inh | CaV13 FRET inh | others
CCOC(=O)N1CCc2c(sc(NC(=O)c3ccc(Cl)s3)c2C(N)=O)C1 | - | - | . | - | .
CCc1nnc(NC(=O)CCc2c[nH]c3ccccc23)s1 | - | - | - | - | -
Cc1cc(C)c2c(N)c(C(=O)Nc3nccs3)sc2n1 | - | 56 | - | - | - | RUNX1 CBFb TR=-
Cc1cc(O)c(Oc2cc(C)cc(O)c2O)c(O)c1 | 62 | 70 | - | - | . | RUNX1 CBFb TR=54
N#Cc1c(-c2ccccc2)cc(-c2ccccc2)[nH]c1=O | . | . | - | . | -
CN(C)c1oc(-c2ccccc2)nc1C#N | - | - | - | - | -
CCCCc1c(C)c(C#N)c2nc3ccccc3n2c1Nc1c(C)n(C)n(-c2ccccc2)c1=O | 65 | 53 | 21 | - | - | RUNX1 CBFb TR=-
Oc1ccc(-c2csc(Nc3ncccn3)n2)cc1O | - | 50 | - | - | - | RUNX1 CBFb TR=42
S=C(c1ccc(Br)cc1)N1CCN(Cc2ccccc2)CC1 | - | 54 | - | - | - | RUNX1 CBFb TR=-
Nc1cccnc1Sc1ccc([N+](=O)[O-])cn1 | - | 54 | - | - | - | RUNX1 CBFb TR=-
COc1cc(Cl)c(C)cc1NC(=S)NN | - | 51 | - | - | - | RUNX1 CBFb TR=-
O=C(NC1CCCCCC1)c1ccc[nH]c1=S | 60 | 54 | - | - | - | RUNX1 CBFb TR=-
C[C@H](c1ccccc1)N1C[C@H](COCc2ccccc2)Oc2cc(N3CCC[C@H]3CO)ccc2S1(=O)=O | . | . | . | . | -
CC(=O)Nc1c(C(=O)N2CCN(c3ncccn3)CC2)cnn1-c1ccccc1Cl | . | . | . | - | .
O=C1/C(=C\c2ccc(O)cc2)SC(=S)N1c1cccnc1 | - | - | - | - | -
CCOC(=O)c1c(N2C(=O)C=CC2=O)sc(C)c1C | 62 | - | - | - | .
Cc1cccn2c(=O)c3cc(C(N)=S)c(=N)n(CCCN4CCOCC4)c3nc12 | 88 | - | - | - | +
CCOC(=O)c1ccccc1NC(=O)COc1ccccc1 | - | - | - | - | .
CCOc1cc(/C=C2\C(=N)N3N=C(C)SC3=NC2=O)ccc1OCCOc1cccc(OC)c1 | . | . | - | . | -
Cc1cc(O)ccc1N/C=C(\C#N)c1nc2ccccc2o1 | - | 53 | - | - | - | RUNX1 CBFb TR=-
CN1CCc2c(sc3c2C(=O)NC(c2cccs2)N3)C1 (stereo unspecified) | 78 | 62 | 118 | - | - | RUNX1 CBFb TR=-
CCSc1nnc(NC(=O)C2CCCN(S(=O)(=O)c3cnc[nH]3)C2)s1 (stereo unspecified) | - | 64 | - | - | - | RUNX1 CBFb TR=-
CN1CCc2c(sc(NC(=O)Cc3ccccc3)c2C(N)=O)C1 | . | . | 134 | . | -
CC1C(=O)N(Cc2ccc([N+](=O)[O-])cc2)c2ccccc2N1C(=O)c1c(F)cccc1F (stereo unspecified) | . | . | - | . | -
COc1ccc(NC(=O)c2cc(SC)ccc2Cl)cc1 | - | - | - | - | -
SMILES | Runt-SMMHC FRET | Runt-CBFb FRET | RanGTP-Imp inh | Hck-Nef inh | CaV13 FRET inh | others
CCC(C)NC(=O)CSc1nnc(-c2ccncc2)n1-c1ccc(OC)cc1 (stereo unspecified) | - | - | - | - | -
CCN1CCN(c2nc3ccccn3c(=O)c2/C=C(\C#N)S(=O)(=O)c2ccccc2)CC1 | - | - | 77 | - | -
COc1ccc(C2C3=C(CC(C)(C)CC3=O)N(CC(=O)O)C3=C2C(=O)CC(C)(C)C3)cc1OC | . | . | - | . | -
C=CCOC(=O)C1=C(C)NC(SCC(=O)N(CC)CC)=C(C#N)C1c1ccccc1 (stereo unspecified) | - | - | ? | - | -
O=C(NNC(=O)c1cc(O)c(O)c(O)c1)NC1CCCCC1 | - | 55 | - | - | . | RUNX1 CBFb TR=61
O=C(O)c1ccccc1C(=O)Nc1n[nH]c(=S)s1 | - | 54 | - | - | - | RUNX1 CBFb TR=-
Cc1cc(O)c(-c2cc(O)c(C)cc2O)cc1O | 80 | 58 | - | - | - | RUNX1 CBFb TR=43
CC(=O)Nc1ccc(Cl)cc1C1COC(=O)C1=N (stereo unspecified) | - | - | 19 | - | -
